Data taken from ChEMBL document CHEMBL3352141, “Carboline- and phenothiazine-derivated heterocycles as potent SIGMA-1 protein ligands” (Eur J Med Chem, 2015).

Tests used:
[1] = Cytotoxicity against human SH-SY5Y cells after 72 hrs by MTT assay; type: cell-based
Procedure, shortened: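 SH-SY5Y neuroblastoma cells were grown in DMEM with 2 mM L-glutamine, streptomycin, 100 IU/mL penicillin, 1 mM non-essential amino acids and 10% heat-inactivated FBS at 37 °C under 5% CO2. Cells were seeded at 2000 per well and serum-starved 24 h, then exposed to a concentration series in <0.1% DMSO. Viability was read by colorimetric MTT. IC50 is the mean of 2–3 independent experiments.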

[2] = Displacement of [3H]-DTG from human sigma 2 receptor in human Jurkat cell membranes incubated for 1 hr by liquid scintillation counting
Procedure, shortened: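 Competition binding on Jurkat cell membranes (10–20 µg protein per tube) with 25 nM [3H]-DTG, plus (+)-pentazocine to saturate sigma-1 sites, across a range of test concentrations. Incubation was 1 h at room temperature in 5 mM Tris/HCl, pH 7.4. Bound ligand was separated by rapid GF/B filtration with ice-cold NaCl washes and counted by liquid scintillation. Nonspecific binding was measured under similar conditions.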

[3] = biological target: Sigma non-opioid intracellular receptor 1 (Homo sapiens, UniProt Q99720); assay: Displacement of [3H](+)-pentazocine from human sigma 1 receptor in human Jurkat cell membranes incubated for 2 hrs by liquid scintillation counting
Sequence of Sigma non-opioid intracellular receptor 1 (Q99720 whole entry): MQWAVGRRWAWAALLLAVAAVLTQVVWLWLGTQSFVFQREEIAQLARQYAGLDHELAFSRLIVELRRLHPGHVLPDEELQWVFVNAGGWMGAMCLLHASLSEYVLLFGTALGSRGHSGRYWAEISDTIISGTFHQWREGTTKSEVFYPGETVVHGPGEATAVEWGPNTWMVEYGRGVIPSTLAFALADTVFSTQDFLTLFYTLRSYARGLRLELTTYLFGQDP

Jurkat [4] = assay: Selectivity index, ratio of Ki for human sigma 2 receptor in human Jurkat cell membranes to Ki for human sigma 1 receptor in human Jurkat cell membranes; type: cell-based
Procedure, shortened: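 The ratio divides sigma-2 Ki by sigma-1 Ki, both measured on Jurkat membranes. Sigma-2 used 25 nM [3H]-DTG with (+)-pentazocine masking, 1 h at room temperature. Sigma-1 used 15 nM [3H](+)-pentazocine, 2 h at 37 °C. Both assays ran in 5 mM Tris/HCl, pH 7.4, with filtration and scintillation read-out.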

[5] = Selectivity index, ratio of IC50 for human SH-SY5Y cells to Ki for human sigma 1 receptor in human Jurkat cell membranes
[6] = Displacement of [3H]-DTG from rat cerebral cortex membrane sigma 2 receptor incubated for 1 hr by liquid scintillation counting; type: tissue-based
Jurkat [7] = assay: Selectivity index, ratio of Ki for sigma 2 receptor in rat cerebral cortex membranes to Ki for human sigma 1 receptor in human Jurkat cell membranes; type: cell-based

| SMILES | Ki [3] | Ki [6] | IC50 [1] | Ki [2] | Ratio Ki (Jurkat [4]) | Selectivity Index [5] | Ratio Ki (Jurkat [7]) |
| --- | --- | --- | --- | --- | --- | --- | --- |
| CN(CCCN1CCc2c([nH]c3ccccc23)C1)Cc1ccccc1 | 6.2 nM |  | 19.7 µM | 15 nM | 2.4 | 3177 |  |
| c1ccc2c3c([nH]c2c1)CN(CCCN1CCCC1)CC3 | > 200 nM |  | 32.9 µM | > 400 nM |  | <160 |  |
| c1ccc2c(c1)CN(CCCN1CCc3c([nH]c4ccccc34)C1)C2 | 8 nM |  | 24.9 µM | 110 nM | 14 | 3112 |  |
| CN(CCCn1c(=O)oc2cc3c(cc21)C(c1ccccc1)CC3=O)Cc1ccccc1 (stereo unspecified) | 72 nM |  | > 100 µM | 180 nM | 2.5 | >1389 |  |
| c1ccc2c(c1)CN(CCCN1c3ccccc3Sc3ccccc31)C2 | 12 nM |  | 83.3 µM | 94 nM | 8 | 6942 |  |
| c1ccc2c(c1)CN(CCCN1CCc3[nH]c4ccccc4c3C1)C2 | 72 nM |  | 50 µM | 180 nM | 2.5 | 694 |  |
| c1ccc2c(c1)CN(CCCN1CCc3oc4ccccc4c3C1)C2 | 11 nM |  | 78.9 µM | 9.9 nM | 0.9 | 7173 |  |
| CN(CCCn1c(=O)oc2cc3c(cc21)C(c1ccc(Cl)cc1)CC3=O)Cc1ccccc1 (stereo unspecified) | 160 nM |  | 5 µM | 50 nM | 0.3 | 31 |  |
| CN(CCCN1CCc2oc3ccccc3c2C1)CCc1ccccc1 | 2.5 nM |  | 25.4 µM | 78 nM | 31 | 10160 |  |
| c1ccc(C2c3[nH]c4ccccc4c3CCN2CCCN2CCCC2)cc1 (stereo unspecified) | 36 nM |  | 47.8 µM | 310 nM | 9 | 1328 |  |
| CN(CCCN1CCc2c([nH]c3ccccc23)C1)CCc1ccccc1 | 7.2 nM |  | 11.6 µM | 91 nM | 13 | 1611 |  |
| CN(CCCN1CCc2[nH]c3ccccc3c2C1)CCc1ccccc1 | 11 nM |  | 33.2 µM | 200 nM | 18 | 3018 |  |
| CN(CCCN1C(=O)[C@H]2Cc3ccccc3CN2C1=O)Cc1ccccc1 |  | 764 nM | 19.5 µM | 764 nM |  |  |  |
| CN(CCCN1CCc2c([nH]c3ccccc23)C1c1ccccc1)CCc1ccccc1 (stereo unspecified) | 11 nM |  | 11.8 µM | 93 nM | 8 | 1073 |  |
| c1ccc(C2c3[nH]c4ccccc4c3CCN2CCCN2Cc3ccccc3C2)cc1 (stereo unspecified) | 8.4 nM |  | 18.3 µM | 110 nM | 13 | 2179 |  |
| O=C1C2Cc3ccccc3CN2C(=O)N1CCCN1Cc2ccccc2C1 (stereo unspecified) | 5.3 nM | 416 nM |  | 416 nM | 103 |  | 78 |
| O=C(CCCN1CCC(O)(c2ccc(Cl)cc2)CC1)c1ccc(F)cc1 [HALOPERIDOL] |  |  |  | 175 nM |  |  |  |
| CN(CCCN1C(=O)[C@@H]2Cc3ccccc3CN2C1=O)Cc1ccccc1 |  | 496 nM | > 100 µM | 496 nM |  |  |  |

Further lines, with some results ahead:

| Ki [3] | Ki [6] | SMILES | IC50 [1] | Ki [2] | Ratio Ki (Jurkat [4]) | Selectivity Index [5] | Ratio Ki (Jurkat [7]) |
| --- | --- | --- | --- | --- | --- | --- | --- |
| 18 nM |  | CN(CCCN1CCc2[nH]c3ccccc3c2C1)Cc1ccccc1 | 16.9 µM | 130 nM | 7 | 939 |  |
| 28 nM |  | CN(CCCN1c2ccccc2Sc2ccccc21)Cc1ccccc1 | 17.1 µM | 280 nM | 10 | 611 |  |
| 2 nM |  | CN(CCCN1CCc2oc3ccccc3c2C1)Cc1ccccc1 | 68.9 µM | < 10 nM | < 5 | 34450 |  |
| > 200 nM |  | c1ccc2c(c1)CN(CCCN1c3ccccc3Oc3ccccc31)C2 | 11 µM | 140 nM | < 1 | <55 |  |
| 11 nM |  | CN(CCCN1c2ccccc2Sc2ccccc21)CCc1ccccc1 | 8.6 µM | 310 nM | 28 | 782 |  |
| 4.3 nM |  | CN(CCCN1CCc2c([nH]c3ccccc23)C1c1ccccc1)Cc1ccccc1 (stereo unspecified) | 9.3 µM | 100 nM | 23 | 2163 |  |
| > 200 nM |  | CN(CCCN1c2ccccc2Oc2ccccc21)Cc1ccccc1 | 71.9 µM | 180 nM | < 1 | <350 |  |
| 18 nM |  | CN(CCCN1c2ccccc2Oc2ccccc21)CCc1ccccc1 | 46.9 µM | 80 nM | 4 | 2606 |  |
